# From PubChem BioAssay
# This is a sample that favours compounds with a hit; in the whole collection about 2.6% have one here.
# Platelet DG rel: modulates dense granule release in human platelets; human platelet-rich plasma, SFLLRN dense granule ATP release, luminescence; inhibition, %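 (compounds screened at 7.5 µM in platelet-rich plasma)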; actives 0.22% (n = 300,000); AID 1663;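 active = mean replicate score, as percent of positive control, at or above 50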
# SENP6 inh: SENP6 protease inhibition; inhibition, % at 10 µM; Recombinant SENP6 catalytic domain, aminoluciferin luminescence; Q9GZR1; actives 1.8% (n = 330,000);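 active = inhibition above about 50% at the single tested dose, limit read from the data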;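 also: plate controls were DMSO wells with enzyme for no effect and DMSO wells lacking enzyme for full effect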
# SENP7 inh: inhibitors of human SENP7 protease. recombinant SENP7, Z-RLRGG-aminoluciferin luminescence, 40 min. inhibition, % at 5 µM. actives 1.5% (n = 330,000). AID 434973;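 active = inhibition above about 50% at the single test dose, limit read from the data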;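 also: plate controls were DMSO with enzyme for no effect and no enzyme buffer wells for full effect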
# Target sequence (Q9BQF6 706-1050 limits assumed): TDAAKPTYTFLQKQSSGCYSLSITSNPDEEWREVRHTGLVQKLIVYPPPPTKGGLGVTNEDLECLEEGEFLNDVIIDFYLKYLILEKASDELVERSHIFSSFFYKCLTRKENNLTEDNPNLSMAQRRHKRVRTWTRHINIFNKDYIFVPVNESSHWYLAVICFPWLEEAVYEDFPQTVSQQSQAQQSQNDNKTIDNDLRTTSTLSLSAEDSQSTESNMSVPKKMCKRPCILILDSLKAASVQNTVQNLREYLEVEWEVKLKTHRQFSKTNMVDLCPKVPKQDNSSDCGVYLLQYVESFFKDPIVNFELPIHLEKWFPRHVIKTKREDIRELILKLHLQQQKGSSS
# SENP8 block-1: inhibitors of human SENP8 protease; recombinant SENP8, Nedd8 substrate fluorescence; inhibition, % at 20 µM; actives 0.64% (n = 360,000); in the data active = inhibition mostly above about 40%, no sharp cut-off; inactive = mostly below about 27%
# SENP1 inh: SENP1 (human) catalytic domain inhibition | Q9P0U3 | recombinant SENP1 catalytic domain, CyPet-SUMO1-YPet FRET cleavage | inhibition, % at 10 µM | actives 0.21% (n = 360,000) | AID 624204;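 active = inhibition at least 30% at 10 µM, raw YFP signal under a set limit, fluorescence ratio 0.5 to 1.5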;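 also: 0% = enzyme with DMSO and 100% = no enzyme wells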
#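 Compound: 10 µM single point, 0.5% DMSO; Test system: hSENP1 catalytic domain, recombinant; Timing: 50 min reaction at room temperature; Technique: FRET, CFP and YFP emission; Control set: no-enzyme wells low, DMSO-plus-enzyme wells high control.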
# SENP8 block-2: inhibitors of human SENP8 protease. Q96LD8. purified SENP8, Z-RLRGG-aminoluciferin cleavage, luminescence. inhibition, % at 10 µM. actives 1.2% (n = 330,000). AID 2540; in the data active = inhibition above about 50%
# SENP8 conf: human SENP8 inhibition, confirmed; shares compounds with SENP7 inh; Recombinant SENP8, Z-RLRGG-aminoluciferin luminescence, 60 min; inhibition, % at 12.5 µM; actives 40% (n = 6,200); AID 488912;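 active = mean inhibition across replicates above about 50%, limit read from the data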
# SENP6 confirm: human SENP6 inhibition, confirmed; shares compounds with SENP7 inh; recombinant SENP6, Z-RLRGG-aminoluciferin luminescence; inhibition, % at 12.5 µM; actives 58% (n = 6,200)
# SENP7 confirm: human SENP7 inhibition, confirmed; inhibition, % at 12.5 µM; actives 69% (n = 6,200); recombinant SENP7, Z-RLRGG-aminoluciferin luminescence, 40 min; shares compounds with SENP7 inh; AID 488917
# Casp3 SENP sel: selectivity test for SENP inhibitors: human caspase-3 inhibition. inhibition, % at 12.5 µM. actives 60% (n = 6,200). shares compounds with SENP7 inh. purified caspase-3, Z-DEVD-aminoluciferin luminescence, 60 min;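 active = mean inhibition above about 50%, limit read from the data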;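 also: plate controls were enzyme with DMSO for no effect and wells without caspase-3 for full effect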
# SENP luc ctr: counter-screen for SENP inhibitors: luminescence interference | shares compounds with SENP7 inh | Pre-incubated SENP8/Z-RLRGG-aminoluciferin, luciferase luminescence interference | inhibition, % at 12.5 µM | actives 39% (n = 6,200) | AID 488919;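 active = mean inhibition above about 50% when retested at one dose, limit read from the data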;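 also: plate controls were DMSO wells with completed reaction for no effect and substrate without enzyme for full effect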
# * = called active by the depositor; x = no result given.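 The calls were made as follows, unless noted: active = mean inhibition above about 50% in the one-dose retest (limit read from the data); inactive = the rest.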
SMILES,Platelet DG rel,SENP6 inh,SENP7 inh,SENP8 block-1,SENP1 inh,SENP8 block-2,SENP8 conf,SENP6 confirm,SENP7 confirm,Casp3 SENP sel,SENP luc ctr
CCC(c1nnnn1-c1ccc2c(c1)OCCO2)N1CCN(c2ccccc2OC)CC1 (stereo not given),x,x,x,23,2,x,x,x,x,x,x
CCCC(=O)Nc1nc2ccc(OCC)cc2s1,-7,-11,-15,-2,-2,-6,x,x,x,x,x
CCc1nc2c(OCc3ccccc3C(=O)OC)cccn2c1N(C)C(=O)c1cccc(OC)c1,x,x,x,12,1,x,x,x,x,x,x
O=C(CSCc1ccc(F)cc1)Nc1ccccc1,-1,-4,65*,4,0,3,7,6,0,-3,-2
Cc1cccc(C)c1NC(=O)CNC(=O)c1ccc2ccccc2n1,x,-10,-3,5,-3,6,x,x,x,x,x
CS(=O)(=O)c1ccc2nc(NC(=O)c3ccco3)sc2c1,11,24,26,-236,-1,23,x,x,x,x,x
CSc1cccc(NC(=O)/C=C/c2ccco2)c1,1,-4,-4,-23,-18,-6,x,x,x,x,x
O=C(O)CCn1nnc(-c2cccs2)n1,-3,-9,-94,1,-1,-5,x,x,x,x,x
Cc1c([N+](=O)[O-])c(C(=O)Nc2ccc3c(c2)OCCO3)nn1C,29,75*,73*,12,1,42,68*,66*,87*,89*,72*
CCC(=O)Nc1cccc(NC(=O)c2cc3ccccc3o2)c1,11,67*,74*,22,2,54*,74*,67*,88*,74*,70*
Cc1cccc(N/C=C/C(=O)c2ccc(Cl)cc2)c1,5,73*,89*,-146,-88,66*,18,20,22,46,7
CCOC(=O)Nc1nnc(-c2ccccc2OC)s1,11,-22,5,-173,-1,-9,x,x,x,x,x
NS(=O)(=O)c1ccc(CCNCc2cccnc2)cc1,13,-28,14,12,1,-3,x,x,x,x,x
O=C(NNC(=S)Nc1ccccc1Cl)c1ccccc1Br,3,73*,67*,13,2,73*,44,41,22,13,30
Cc1ccc(C(=O)C[n+]2cc(-c3ccc(C)cc3)n3c2CCCCC3)cc1,0,14,-14,10,3,-8,x,x,x,x,x
N/C(=N\OC(=O)c1ccc(Br)cc1)c1ccncc1,17,58*,62*,14,4,26,35,40,71*,68*,49
O=C(O)c1ccc(N/N=C/c2ccc(-c3ccccc3Cl)o2)cc1,6,98*,88*,-429,-49,97*,99*,100*,103*,66*,97*
CC(=Nc1ccc(C)c(C)c1)C1=C(O)CSC1=O,1,54*,9,-18,-23,22,58*,56*,82*,74*,64*
COc1ccc(NC(=O)c2ccc3c(c2)OCO3)cc1,0,68*,60*,13,-1,62*,63*,61*,87*,88*,72*
C=CCc1c(C)nc(-c2ccccc2)nc1N/N=C/c1ccccc1,-2,-5,7,0,1,-2,x,x,x,x,x
